Measured values taken from ChEMBL document CHEMBL4715682, “Potent trifluoromethoxy, trifluoromethylsulfonyl, trifluoromethylthio and pentafluorosulfanyl containing (1,3,4-oxadiazol-2-yl)benzamides against drug-resistant Gram-positive bacteria” (RSC Med Chem, 2020).
Converted amounts (≈) assume the structure as drawn. The source made the active and inactive calls. The rule behind the calls is not given here.

Key:
Staphylococcus aureus [1] = experiment: Antibacterial activity against methicillin-resistant Staphylococcus aureus NRS483 assessed as inhibition of visible bacterial growth incubated for 18 to 20 hrs by CLSI method; assay type: functional; settings: time 18-20 hrs
How it was run: (§1)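 CLSI broth microdilution. Strains grown aerobically overnight on tryptic soy agar at 37 °C, adjusted to 0.5 McFarland and diluted in cation-adjusted Mueller–Hinton broth to about 5×10^5 CFU/mL. Compounds and control drugs serially diluted across the plate. Incubated aerobically at 37 °C for 18-20 h. MIC is the lowest concentration with no visible growth.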

Caco-2 = experiment: Cytotoxicity against human Caco2 cells assessed as reduction in cell viability at 128 ug/ml incubated for 2 hrs by MTS assay; assay type: cell-based; settings: caco-2, 2 h, dose 128 µg/ml
Enterococcus faecalis [2] = experiment: Antibacterial activity against vancomycin- resistant Enterococcus faecalis ATCC 700221 assessed as inhibition of visible bacterial growth incubated for 18 to 20 hrs by CLSI method; assay type: functional; settings: time 18-20 hrs; how it was run: as §1
Staphylococcus aureus [3] = experiment: Antibacterial activity against vancomycin-resistant Staphylococcus aureus 12 assessed as inhibition of visible bacterial growth incubated for 18 to 20 hrs by CLSI method; assay type: functional; settings: time 18-20 hrs; how it was run: as §1
Staphylococcus aureus [4] = experiment: Antibacterial activity against methicillin-resistant Staphylococcus aureus NRS 119 assessed as inhibition of visible bacterial growth incubated for 18 to 20 hrs by CLSI method; assay type: functional; settings: time 18-20 hrs; how it was run: as §1
Staphylococcus aureus [5] = experiment: Antibacterial activity against methicillin-sensitive Staphylococcus aureus NRS 107 assessed as inhibition of visible bacterial growth incubated for 18 to 20 hrs by CLSI method; assay type: functional; settings: time 18-20 hrs; how it was run: as §1
Staphylococcus aureus [6] = experiment: Antibacterial activity against methicillin-resistant Staphylococcus aureus NRS387 assessed as inhibition of visible bacterial growth incubated for 18 to 20 hrs by CLSI method; assay type: functional; settings: time 18-20 hrs; how it was run: as §1
[7] = test system: Staphylococcus epidermidis; experiment: Antibacterial activity against Staphylococcus epidermidis NRS101 assessed as inhibition of visible bacterial growth incubated for 18 to 20 hrs by CLSI method; assay type: functional; settings: time 18-20 hrs
How it was run: (§2)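 Broth microdilution per CLSI. Strains grown aerobically overnight on TSA at 37 °C, suspended to 0.5 McFarland, diluted in CAMHB to about 5×10^5 CFU/mL. Agents serially diluted across plate; aerobic incubation 37 °C for 18-20 h. MIC = lowest concentration completely preventing visible growth.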

Staphylococcus aureus [8] = experiment: Antibacterial activity against vancomycin-resistant Staphylococcus aureus 10 assessed as inhibition of visible bacterial growth incubated for 18 to 20 hrs by CLSI method; assay type: functional; settings: time 18-20 hrs; how it was run: as §1
Staphylococcus aureus [9] = experiment: Antibacterial activity against methicillin-resistant Staphylococcus aureus NRS123 assessed as inhibition of visible bacterial growth incubated for 18 to 20 hrs by CLSI method; assay type: functional; settings: time 18-20 hrs; how it was run: as §1
[10] = Hemolytic activity in human RBC at 64 ug/ml incubated for 60 mins relative to control; assay type: ADME, cell-based, Erythrocyte; settings: red blood cells (erythrocytes), at 64 µg/mL, read-out: Activity
How it was run: (§3)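 Single-donor human erythrocytes as a 5% v/v suspension in PBS. Compounds serially diluted in PBS, in triplicate, and incubated with RBCs at 37 °C for 60 min. PBS served as the negative control and Triton-X as the positive control. Samples spun at 4,000 rpm for 5 min and supernatant absorbance read at 540 nm. Percent hemolysis = 100×(sample−negative)/(positive−negative).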

Staphylococcus aureus [11] = experiment: Antibacterial activity against Staphylococcus aureus ATCC 25923 assessed as inhibition of visible bacterial growth incubated for 18 to 20 hrs by CLSI method; assay type: functional; settings: time 18-20 hrs; how it was run: as §1
Staphylococcus aureus [12] = experiment: Bacteriostatic activity against methicillin-resistant Staphylococcus aureus ATCC 33592 assessed as reduction in bacterial growth incubated for 18 hrs by CLSI method; assay type: functional
Staphylococcus aureus [13] = experiment: Antibacterial activity against methicillin-sensitive Staphylococcus aureus ATCC 6538 assessed as inhibition of visible bacterial growth incubated for 18 to 20 hrs by CLSI method; assay type: functional; settings: time 18-20 hrs; how it was run: as §1
Staphylococcus aureus [14] = experiment: Synergistic antibacterial activity against methicillin-resistant Staphylococcus aureus ATCC 33592 assessed as fractional inhibitory concentration index in presence of Vancomycin; assay type: functional
[15] = Hemolytic activity in human RBC at 32 ug/ml incubated for 60 mins relative to control; assay type: ADME, cell-based, Erythrocyte; settings: red blood cells (erythrocytes), at 32 µg/mL, read-out: Activity; how it was run: as §3
Streptococcus pneumoniae = experiment: Antibacterial activity against cephalosporin-resistant Streptococcus pneumoniae ATCC 51916 assessed as inhibition of visible bacterial growth incubated for 18 to 20 hrs by CLSI method; assay type: functional; settings: time 18-20 hrs; how it was run: as §1
Listeria monocytogenes = experiment: Antibacterial activity against Listeria monocytogenes ATCC 19111 assessed as inhibition of visible bacterial growth incubated for 18 to 20 hrs by CLSI method; assay type: functional; settings: time 18-20 hrs; how it was run: as §2
Staphylococcus aureus [16] = experiment: Antibacterial activity against methicillin-resistant Staphylococcus aureus NRS484 assessed as inhibition of visible bacterial growth incubated for 18 to 20 hrs by CLSI method; assay type: functional; settings: time 18-20 hrs; how it was run: as §1
[17] = Hemolytic activity in human RBC at 128 ug/ml incubated for 60 mins relative to control; assay type: ADME, cell-based, Erythrocyte; settings: red blood cells (erythrocytes), dose 128 µg/ml, read-out: Activity; how it was run: as §3
Acinetobacter baumannii = experiment: Antibacterial activity against Acinetobacter baumannii ATCC 19606 RW4 assessed as inhibition of visible bacterial growth at 16 ug/ml incubated for 18 to 20 hrs by CLSI method; assay type: functional, organism-based; settings: ATCC 19606 = CIP 70.34 = JCM 6841 RW4, dose 16.0 µg/ml, time 18-20 hrs; how it was run: as §1
Staphylococcus aureus [18] = experiment: Antibacterial activity against methicillin-resistant Staphylococcus aureus NRS384 assessed as inhibition of visible bacterial growth incubated for 18 to 20 hrs by CLSI method; assay type: functional; settings: time 18-20 hrs; how it was run: as §1
Staphylococcus aureus [19] = experiment: Antibacterial activity against methicillin-resistant Staphylococcus aureus USA400 infected in mouse J774 cells assessed as log reduction in intracellular growth at 8 ug/ml incubated for 18 to 22 hrs; assay type: functional; settings: dose 8 µg/ml; time 18-22 hrs
How it was run: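 J774 murine macrophages grown in DMEM with 10% FBS at 37 °C, 5% CO2. Cells infected with MRSA USA400 at MOI about 10:1 for 1 h, then washed with gentamicin to remove extracellular bacteria. Agents added at 8 or 16 μg/mL in triplicate, with DMSO vehicle control, for 24 h. Cells lysed with 0.1% Triton-X, lysates plated on tryptic soy agar, and CFU counted after 18-22 h at 37 °C. Analysed by two-way ANOVA with Dunnett's test.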

Staphylococcus aureus [20] = experiment: Antibacterial activity against methicillin-resistant Staphylococcus aureus NRS383 assessed as inhibition of visible bacterial growth incubated for 18 to 20 hrs by CLSI method; assay type: functional; settings: time 18-20 hrs; how it was run: as §1
Staphylococcus aureus [21] = experiment: Antibacterial activity against methicillin-resistant Staphylococcus aureus NRS382 assessed as inhibition of visible bacterial growth incubated for 18 to 20 hrs by CLSI method; assay type: functional; settings: time 18-20 hrs; how it was run: as §1
Enterococcus faecalis [22] = experiment: Antibacterial activity against vancomycin- resistant Enterococcus faecalis ATCC 51299 assessed as inhibition of visible bacterial growth incubated for 18 to 20 hrs by CLSI method; assay type: functional; settings: time 18-20 hrs; how it was run: as §1
Escherichia coli = experiment: Antibacterial activity against Escherichia coli ATCC 25404 assessed as inhibition of visible bacterial growth at 16 ug/ml incubated for 18 to 20 hrs by CLSI method; assay type: functional, organism-based; settings: B ATCC 25404, dose 16.0 µg/ml, time 18-20 hrs; how it was run: as §1
Staphylococcus aureus [23] = experiment: Antibacterial activity against methicillin-resistant Staphylococcus aureus ATCC 33592 assessed as reduction in bacterial count at 3 x MIC incubated upto 24 hrs by time kill analysis; assay type: functional; settings: time hrs <=24
How it was run: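 Time-kill assay. […] Samples taken at 0, 2, 4, 8, 12 and 24 h, serially diluted in PBS and plated on tryptic soy agar. Viable CFU/mL counted after 18-20 h at 37 °C.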

Compound: O=C(Nc1nnc(-c2cccs2)o1)c1ccc(S(=O)(=O)C(F)(F)F)cc1
- MIC (Staphylococcus aureus [1]): 4 µg/mL (≈ 9.92 µM)
- Activity (Caco-2): Non-Toxic
- MIC (Enterococcus faecalis [2]): 4 µg/mL (≈ 9.92 µM)
- MIC (Staphylococcus aureus [3]): 8 µg/mL (≈ 19.8 µM)
- MIC (Staphylococcus aureus [4]): 8 µg/mL (≈ 19.8 µM)
- MIC (Staphylococcus aureus [5]): 4 µg/mL (≈ 9.92 µM)
- MIC (Staphylococcus aureus [6]): 4 µg/mL (≈ 9.92 µM)
- MIC [7]: 4 µg/mL (≈ 9.92 µM)
- MIC (Staphylococcus aureus [8]): 4 µg/mL (≈ 9.92 µM)
- MIC (Staphylococcus aureus [9]): 4 µg/mL (≈ 9.92 µM)
- hemolysis at 1 h, 64 ug/ml [10]: 35%
- MIC (Staphylococcus aureus [11]): 0.5 µg/mL (≈ 1.24 µM)
- MBC (Staphylococcus aureus [12]): > 128 µg/mL
- MIC (Staphylococcus aureus [13]): 8 µg/mL (≈ 19.8 µM)
- fractional inhibitory concentration index (FICI) (Staphylococcus aureus [14]): 1.03
- hemolysis at 1 h, 32 ug/ml [15]: 23%
- MIC (Streptococcus pneumoniae): 2 µg/mL (≈ 4.96 µM)
- MIC (Listeria monocytogenes): 2 µg/mL (≈ 4.96 µM)
- MIC (Staphylococcus aureus [16]): 4 µg/mL (≈ 9.92 µM)
- hemolysis at 1 h, 128 ug/ml [17]: 37%
- inhibition (Acinetobacter baumannii): inactive
- MIC (Staphylococcus aureus [18]): 4 µg/mL (≈ 9.92 µM)
- Activity (Staphylococcus aureus [19]): 0.5 log10CFU/ml
- MIC (Staphylococcus aureus [20]): 8 µg/mL (≈ 19.8 µM)
- MIC (Staphylococcus aureus [21]): 8 µg/mL (≈ 19.8 µM)
- MIC (Enterococcus faecalis [22]): 4 µg/mL (≈ 9.92 µM)
- inhibition (Escherichia coli): inactive
- Activity (Staphylococcus aureus [23]): 1.04 log10CFU/ml
